Measurements published in publication PMC3944097 (ACS chemical biology, 2013).

How the values were obtained:
MMP-13 = MMP-13 (Homo sapiens, UniProt P45452); experiment: LC/MS analysis of probe fragmentation on incubation with MMP-13; assay type: biochemical; settings: for metabolites found after incubation with MMP-13: 2 h incubation with MMP-13, LC/MS
In short: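 Test compound (1 μM) incubated with MMP-13 catalytic domain (40 nM) at 37 °C in 50 mM Tris, 10 mM CaCl2, 150 mM NaCl, 0.05% Brij35, pH 7.8. Aliquots were taken every 10 min to 60 min, then every 20 min to 120 min. Each was quenched with an equal volume of acetonitrile containing 10% HCOOH. Fragments were identified by UPLC–Q-Tof LC–MS.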

[1] = tested on: catalytic domain of MMP-13; experiment: reaction buffer; settings: 37 °C, up to 120 min
[2] = assay type: in vivo, mice; settings: for half-life: mouse, iv
In short: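 Female athymic nude mice bore SCC-7 tumours, grown from 1 × 10^6 cells injected subcutaneously into the right front flank and used at ~300 mm3. Probe was given intravenously via the tail vein. Blood was sampled at 1, 5, 15, 30, 45 and 60 min. Intact probe and the Met1/Met2 fragments were measured by HPLC–QTRAP LC–MS using a single MRM transition, with triplicate injections.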

[3] = LC/MS identification of parent probe, Met1 and Met2 in tumor, plasma and liver; assay type: in vivo, mice; settings: 60 min after probe injection; for species detected in liver: liver homogenate; for species detected in liver / parent probe in plasma: LC/MS; for species detected in SCC-7 tumor: tumor homogenate, high sensitivity LC/MS
In short: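 Female athymic nude mice bore subcutaneous SCC-7 tumours (~300 mm3) and received probe intravenously via the tail vein. At 60 min, plasma, tumour and liver were collected. Tissues were weighed, stored in liquid nitrogen and homogenised in H2O/acetonitrile 50/50 containing 10% HCOOH. After pellet removal, extracts were lyophilised and redissolved in the same solvent. High-sensitivity LC–MS then screened for parent probe, Met1 and Met2.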

different MMPs = experiment: Specificity and selectivity of probes to MMP enzymes; assay type: biochemical; settings: fluorescence activation by MMP enzymes (Figure 2a)

Row | Compound | further cleavage of metabolite by MMP-13 (MMP-13; incubation with MMP-13, LC/MS, late time points) | cleaved bond [1] | metabolites found after incubation with MMP-13 (MMP-13) | intact probe in blood samples at 45 min after injection ([2]; mice, i.v., blood, LC/MS) | half-life ([2]; blood) [min] | species detected in liver [3] | parent probe in plasma [3] | species detected in SCC-7 tumor [3] | Met1/Met2 ratio in blood ([2]; mice, i.v., blood samples at 1, 5, 15, 30, 45 and 60 min p.i., LC/MS) | enzyme specificity and selectivity over different MMPs (different MMPs)
1 | Cy5.5-GPLGVR [Met2] | can be further cut by MMP-13 to form Met1 | – | – | – | – | – | – | – | – | –
2 | GPLGVRGKGG | – | Gly4-Val5, major | – | – | – | – | – | – | – | –
3 | CCN(CC)c1ccc2nc3ccc(N=Nc4ccc(N(C)CCCC(=O)NCCCC[C@H](NC(=O)CNC(=O)[C@H](CCCNC(=N)N)NC(=O)[C@@H](NC(=O)CNC(=O)[C@H](CC(C)C)NC(=O)[C@@H]5CCCN5C(=O)CNC(=O)CCCCC[N+]5=C(C=CC=CC=C6N(CC)c7ccc8c(S(=O)(=O)[O-])cc(S(=O)(=O)O)cc8c7C6(C)C)C(C)(C)c6c5ccc5c(S(=O)(=O)[O-])cc(S(=O)(=O)O)cc65)C(C)C)C(=O)NCC(=O)NCC(=O)NCCOCCOCCOCCOCCOCCOCCOCCOCCOCCOCCOCCO)cc4)cc3[n+](-c3ccccc3)c2c1 [L-MMP-P12] | – | – | two major fragments | almost no intact L-MMP-P12 can be detected | 7.81 ± 0.25 | only Met2 fragment could be detected | very little L-MMP-P12 was found | only Met2 was detected while no parent probe or Met1 was found | – | –
4 | CCN(CC)c1ccc2nc3ccc(N=Nc4ccc(N(C)CCCC(=O)NCCCC[C@@H](NC(=O)CNC(=O)[C@H](CCCNC(=N)N)NC(=O)[C@@H](NC(=O)CNC(=O)[C@H](CC(C)C)NC(=O)[C@@H]5CCCN5C(=O)CNC(=O)CCCCC[N+]5=C(C=CC=CC=C6N(CC)c7ccc8c(S(=O)(=O)[O-])cc(S(=O)(=O)O)cc8c7C6(C)C)C(C)(C)c6c5ccc5c(S(=O)(=O)[O-])cc(S(=O)(=O)O)cc65)C(C)C)C(=O)NCC(=O)NCC(=O)NCCOCCOCCOCCOCCOCCOCCOCCOCCOCCOCCOCCO)cc4)cc3[n+](-c3ccccc3)c2c1 [D-MMP-P12] | – | – | only the MMP specific metabolite Met1 but not Met2 was found | – | 29.8 ± 0.45 | only Met2 fragment could be detected | still detectable after 1 h | parent D-MMP-P12 probe, Met1 and Met2 were all detectable | much higher than that of L-MMP-P12 at all the time points examined | very similar enzyme specificity and selectivity with L-MMP-P12
